Assays:
[1] = Lipophilicity, log D of the compound after 30 mins by HPLC/UV method; type: physicochemical; details: 0.5 h
[2] = test system: Ebolavirus; test: Antiviral activity against Ebolavirus Kikwit infected in human HeLa cells assessed as reduction in viral glycoprotein levels preincubated with cells for 2 hrs followed by viral infection measured after 48 hrs by immunostaining based assay; type: functional, cell-based; details: hela
[3] = test system: Ebolavirus; test: Antiviral activity against GFP-fused Ebolavirus infected in TERT-immortalized HMVEC assessed as reduction in viral replication preincubated with cells followed by viral infection measured after 3 to 4 days by fluorescence assay; type: functional
[4] = test system: Human orthopneumovirus; test: Antiviral activity against Respiratory syncytial virus A2 infected in human Hep2 cells assessed as reduction of virus-induced cytopathic effect after 4 days by Cell-Titer Glo assay; type: functional, cell-based
[5] = test system: Hepatitis C virus; test: Antiviral activity against Hepatitis C virus genotype 1b infected in human HuH7 cells preincubated with cells for 3 days followed by viral infection by luciferase assay; type: functional, cell-based, Hepacivirus hominis
[6] = test system: HEp-2; test: Cytotoxicity against human Hep2 cells assessed as reduction in cell viability after 4 to 5 days by Cell-Titer Glo assay; type: cell-based; details: hep-2
[7] = test system: MT4; test: Cytotoxicity against human MT4 cells assessed as reduction in cell viability after 4 to 5 days by Cell-Titer Glo assay; type: cell-based; details: mt4
[8] = test system: Ebolavirus; test: Antiviral activity against Ebolavirus Kikwit infected in human macrophages preincubated with cells for 2 hrs followed by viral infection measured after 48 hrs; type: functional
[9] = test system: Plasma; test: Half life in human plasma at 2 uM by LC/MS/MS analysis; type: ADME, cell-free; details: 2 µM
[10] = test system: Plasma; test: Prodrug conversion in rhesus monkey plasma assessed as (2R,3R,4S,5R)-2-(4-aminopyrrolo[1,2-f][1,2,4]triazin-7-yl)-3,4-dihydroxy-5-(hydroxymethyl)tetrahydrofuran-2-carbonitrile formation at 10 mg/kg, iv administered as single bolus dose; type: ADME, organism-based, Macaca mulatta; details: in vivo
In short: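 Rhesus monkeys received a single 10 mg/kg iv slow bolus. Plasma was sampled over time, and the prodrug and the parent nucleoside formed from it were both quantified to give a concentration–time profile. Values are mean ± SD, n = 3 per time point.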

[11] = test system: PBMC; test: Drug metabolism in rhesus monkey PBMC assessed as ((2R,3S,4R,5R)-5-(4-aminopyrrolo[1,2-f][1,2,4]triazin-7-yl)-5-cyano-3,4-dihydroxytetrahydrofuran-2-yl)methyl tetrahydrogen triphosphate levels at 10 mg/kg, iv administered as single bolus dose up to 2 hrs; type: ADME, organism-based, Macaca mulatta; details: in vivo
In short: (§1)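 Rhesus monkeys received a single 10 mg/kg iv slow bolus. The active triphosphate metabolite was measured inside PBMCs over time to build a concentration–time profile. Values are mean ± SD, n = 3 per time point.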

[12] = test system: PBMC; test: Time at which plasma concentration greater than in vitro EBOV antiviral IC50 in rhesus monkey PBMC assessed as ((2R,3S,4R,5R)-5-(4-aminopyrrolo[1,2-f][1,2,4]triazin-7-yl)-5-cyano-3,4-dihydroxytetrahydrofuran-2-yl)methyl tetrahydrogen triphosphate levels at 10 mg/kg, iv administered as single bolus; type: ADME, organism-based, Macaca mulatta; details: in vivo; in short: as §1
[13] = test system: Ebolavirus; test: Antiviral activity against Ebolavirus infected in rhesus monkey assessed as survival rate at 3 mg/kg, iv qd administered continuously starting from day 3 post infection for 12 days measured on day 28 (reference value: 33%); type: functional; details: Orthoebolavirus, in Macaca mulatta
[14] = test system: Ebolavirus; test: Antiviral activity against Ebolavirus infected in rhesus monkey assessed as viral RNA copies at 10 mg/kg, iv administered daily administered daily starting from day 3 post infection measured on day 5 and 7 (reference value: 10^9 copies/ml); type: functional
[15] = Drug uptake in cynomolgus monkey testes at 10 mg/kg, iv at 4 hrs post dose; type: ADME, organism-based, Macaca fascicularis, Testis; details: in vivo
[16] = Drug uptake in cynomolgus monkey epididymis at 10 mg/kg, iv at 4 hrs post dose; type: ADME, organism-based, Macaca fascicularis; details: in vivo
[17] = test system: Plasma; test: Drug uptake in cynomolgus monkey plasma at 10 mg/kg, iv at 4 hrs post dose; type: ADME, organism-based, Macaca fascicularis; details: in vivo
[18] = Drug metabolism in cynomolgus monkey testes at 10 mg/kg, iv after 168 hrs post dose; type: ADME, organism-based, Macaca fascicularis, Testis; details: in vivo
[19] = test system: Brain; test: Drug uptake in cynomolgus monkey brain at 10 mg/kg, iv at 4 hrs post dose; type: ADME, organism-based, Macaca fascicularis; details: in vivo
[20] = test system: Brain; test: Drug uptake in cynomolgus monkey brain at 10 mg/kg, iv at 168 hrs post dose; type: ADME, organism-based, Macaca fascicularis; details: in vivo
[21] = test system: Homo sapiens; test: Toxicity in iv dosed phase-1 acute meningoencephalytis patient administered as single dose; type: organism-based; details: in vivo
[22] = test system: Homo sapiens; test: Toxicity in phase-1 acute meningoencephalytis patient at 150 mg, iv qd administered daily for 2 days followed by 225 mg for 14 days; type: organism-based; details: in vivo
[23] = test system: Ebolavirus; test: Antiviral activity against Ebolavirus infected in rhesus monkey assessed as survival rate at 10 mg/kg, iv administered daily starting from day 3 post infection for 12 days relative to control; type: functional; details: Orthoebolavirus, in Macaca mulatta
[24] = Inhibition of Respiratory syncytial virus A2 RNA-dependent-RNA polymerase assessed as reduction in RNP transcriptional activity after 90 mins in presence of [gamma-32P]ATP by agarose gel based phosphorimaging assay; design: species or system Human respiratory syncytial virus A2
[25] = Inhibition of Hepatitis C virus genotype 1b NS5B RNA-dependent-RNA polymerase preincubated for 5 mins followed by [alpha-33P]GTP addition measured after 90 mins by phosphorimaging assay; design: species or system Hepatitis C virus subtype 1b
[26] = target: T1, DNA-directed RNA polymerase, mitochondrial (Homo sapiens, UniProt O00411); test: Inhibition of human mitochondrial RNA polymerase after 30 mins in presence of [33P]GTP
T1 sequence (O00411 whole entry): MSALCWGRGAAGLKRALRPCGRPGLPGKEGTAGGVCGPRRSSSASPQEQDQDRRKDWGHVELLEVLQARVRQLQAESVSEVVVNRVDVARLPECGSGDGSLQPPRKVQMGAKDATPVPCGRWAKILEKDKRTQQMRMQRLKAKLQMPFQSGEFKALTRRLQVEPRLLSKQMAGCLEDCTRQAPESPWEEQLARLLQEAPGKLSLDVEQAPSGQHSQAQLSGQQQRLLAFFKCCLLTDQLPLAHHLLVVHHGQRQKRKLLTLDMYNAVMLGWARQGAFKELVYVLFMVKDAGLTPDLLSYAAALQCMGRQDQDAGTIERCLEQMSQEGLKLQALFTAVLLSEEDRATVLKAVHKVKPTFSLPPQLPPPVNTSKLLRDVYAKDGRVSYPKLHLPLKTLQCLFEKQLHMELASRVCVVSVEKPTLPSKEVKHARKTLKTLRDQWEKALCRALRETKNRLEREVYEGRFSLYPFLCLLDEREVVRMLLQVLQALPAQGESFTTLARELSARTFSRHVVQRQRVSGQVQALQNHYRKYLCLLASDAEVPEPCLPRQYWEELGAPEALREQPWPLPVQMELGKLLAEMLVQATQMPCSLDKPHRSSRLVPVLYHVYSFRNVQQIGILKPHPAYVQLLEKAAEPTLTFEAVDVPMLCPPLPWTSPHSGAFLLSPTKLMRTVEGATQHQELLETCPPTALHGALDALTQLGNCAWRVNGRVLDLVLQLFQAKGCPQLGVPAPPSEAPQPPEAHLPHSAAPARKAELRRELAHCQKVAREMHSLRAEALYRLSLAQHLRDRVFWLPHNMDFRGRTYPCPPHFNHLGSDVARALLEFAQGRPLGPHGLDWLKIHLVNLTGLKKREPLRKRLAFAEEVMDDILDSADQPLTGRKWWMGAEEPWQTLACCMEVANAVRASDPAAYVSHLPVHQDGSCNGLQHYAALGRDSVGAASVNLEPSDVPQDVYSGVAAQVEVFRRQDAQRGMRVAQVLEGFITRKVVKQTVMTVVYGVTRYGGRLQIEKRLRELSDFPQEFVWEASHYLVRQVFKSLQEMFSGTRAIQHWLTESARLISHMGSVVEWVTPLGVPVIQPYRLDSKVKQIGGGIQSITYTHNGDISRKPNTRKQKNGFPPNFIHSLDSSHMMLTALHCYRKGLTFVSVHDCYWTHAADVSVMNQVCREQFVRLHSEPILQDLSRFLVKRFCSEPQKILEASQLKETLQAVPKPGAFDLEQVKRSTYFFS

[27] = Inhibition of RNA polymerase 2 in human HeLa cells preincubated for 5 mins with […] as substrate followed by addition of cell extract measured after 1 hr by SDS-PAGE method
[28] = target: T2, DNA polymerase alpha catalytic subunit (Homo sapiens, UniProt P09884); test: Inhibition of recombinant human DNA polymerase alpha preincubated with enzyme followed by addition of dATP/dGTP/TTP as substrate in presence of […] by phosphorimaging assay
T2 sequence (P09884 whole entry): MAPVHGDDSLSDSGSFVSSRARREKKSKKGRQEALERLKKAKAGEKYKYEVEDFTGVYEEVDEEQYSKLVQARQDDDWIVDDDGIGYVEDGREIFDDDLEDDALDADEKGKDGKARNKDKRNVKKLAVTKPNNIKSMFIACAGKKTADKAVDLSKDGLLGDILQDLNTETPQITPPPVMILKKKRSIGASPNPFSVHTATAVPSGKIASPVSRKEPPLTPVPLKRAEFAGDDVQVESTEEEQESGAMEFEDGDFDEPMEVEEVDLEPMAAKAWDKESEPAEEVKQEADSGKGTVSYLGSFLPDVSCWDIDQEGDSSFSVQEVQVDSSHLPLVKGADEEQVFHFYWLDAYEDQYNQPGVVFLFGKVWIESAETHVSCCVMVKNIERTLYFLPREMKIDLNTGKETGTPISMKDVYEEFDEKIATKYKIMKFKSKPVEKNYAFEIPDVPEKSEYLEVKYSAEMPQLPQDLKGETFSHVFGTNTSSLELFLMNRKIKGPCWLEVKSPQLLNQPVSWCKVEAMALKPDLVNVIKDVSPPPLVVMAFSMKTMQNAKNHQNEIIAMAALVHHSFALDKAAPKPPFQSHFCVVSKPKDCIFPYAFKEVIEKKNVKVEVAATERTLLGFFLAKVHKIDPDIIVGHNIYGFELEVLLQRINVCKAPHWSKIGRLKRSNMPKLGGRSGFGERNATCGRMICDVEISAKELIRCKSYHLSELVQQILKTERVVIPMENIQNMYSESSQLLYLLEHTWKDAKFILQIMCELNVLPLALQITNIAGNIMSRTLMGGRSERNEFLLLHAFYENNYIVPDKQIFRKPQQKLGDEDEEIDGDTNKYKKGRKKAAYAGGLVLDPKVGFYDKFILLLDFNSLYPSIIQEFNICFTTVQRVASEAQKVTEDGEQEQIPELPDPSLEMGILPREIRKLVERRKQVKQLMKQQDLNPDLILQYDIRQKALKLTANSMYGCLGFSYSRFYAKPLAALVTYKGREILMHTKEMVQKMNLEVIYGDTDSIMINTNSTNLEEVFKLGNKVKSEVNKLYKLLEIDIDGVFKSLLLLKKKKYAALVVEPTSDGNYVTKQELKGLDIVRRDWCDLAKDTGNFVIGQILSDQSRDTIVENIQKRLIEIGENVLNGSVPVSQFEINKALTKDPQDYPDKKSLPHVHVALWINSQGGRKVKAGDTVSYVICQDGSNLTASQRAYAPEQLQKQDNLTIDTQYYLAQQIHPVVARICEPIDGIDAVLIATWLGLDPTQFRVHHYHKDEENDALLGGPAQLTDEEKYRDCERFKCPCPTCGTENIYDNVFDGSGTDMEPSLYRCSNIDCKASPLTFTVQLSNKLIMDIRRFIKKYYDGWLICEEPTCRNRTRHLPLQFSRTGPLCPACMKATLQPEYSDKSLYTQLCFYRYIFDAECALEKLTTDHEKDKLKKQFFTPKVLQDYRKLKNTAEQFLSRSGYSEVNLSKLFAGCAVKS

[29] = target: DNA polymerase beta (Homo sapiens, UniProt P06746); test: Inhibition of recombinant human DNA polymerase beta preincubated with enzyme followed by addition of dATP/dGTP/TTP as substrate in presence of […] by phosphorimaging assay
[30] = Inhibition of recombinant human DNA polymerase gamma preincubated with enzyme followed by addition of dATP/dGTP/TTP as substrate in presence of […] by phosphorimaging assay
[31] = target: T1, DNA-directed RNA polymerase, mitochondrial; test: Inhibition of human mitochondrial RNA polymerase assessed as single nucleotide incorporation rate in presence of 5'-[32P]-R12/D18 as primer/template by PAGE based phosphorimaging assay; design: scale not given: the % may be the effect or the level left
[32] = Inhibition of recombinant human DNA polymerase gamma assessed as single nucleotide incorporation rate after 5 to 90 mins in presence of [32P]-D19/D36 as primer/template by PAGE based phosphorimaging assay; design: scale not given: the % may be the effect or the level left
[33] = test system: PBMC; test: Drug level in rhesus monkey PBMC treated with (S)-2-Ethylbutyl 2-(((S)-(((2R,3S,4R,5R)-5-(4-Aminopyrrolo-[2,1-f][1,2,4]triazin-7-yl)-5-cyano-3,4-dihydroxytetrahydrofuran-2-yl)methoxy)(phenoxy)phosphoryl)amino)propanoate at 10 mg/kg, iv administered as single bolus dose up to 2 hrs; type: ADME, organism-based, Macaca mulatta; details: in vivo
[34] = Drug level in TERT-immortalized HMVEC treated with (2S)-2-ethylbutyl 2-((((2R,3S,4R,5R)-5-(4-aminopyrrolo[1,2-f][1,2,4]triazin-7-yl)-5-cyano-3,4-dihydroxytetrahydrofuran-2-yl)methoxy)(phenoxy)phosphorylamino)propanoate at 1 uM after 2 to 72 hrs; type: ADME, cell-based; details: human
[35] = Drug level in human HeLa cells treated with (2S)-2-ethylbutyl 2-((((2R,3S,4R,5R)-5-(4-aminopyrrolo[1,2-f][1,2,4]triazin-7-yl)-5-cyano-3,4-dihydroxytetrahydrofuran-2-yl)methoxy)(phenoxy)phosphorylamino)propanoate at 1 uM after 2 to 72 hrs; type: ADME, cell-based
[36] = test system: Macrophage; test: Drug level in human macrophages treated with (2S)-2-ethylbutyl 2-((((2R,3S,4R,5R)-5-(4-aminopyrrolo[1,2-f][1,2,4]triazin-7-yl)-5-cyano-3,4-dihydroxytetrahydrofuran-2-yl)methoxy)(phenoxy)phosphorylamino)propanoate at 1 uM after 2 to 72 hrs; type: ADME, cell-based

**Q.** Which results are given for `CCC(CC)COC(=O)[C@H](C)N[P@](=O)(OC[C@H]1O[C@@](C#N)(c2ccc3c(N)ncnn23)[C@H](O)[C@@H]1O)Oc1ccccc1`?
**A.** logD [1]: 2.1; EC50 [2]: 100 nM; EC50 [3]: 53 nM; EC50 [4]: 15 nM; EC50 [5]: 57 nM; CC50 [6]: 6100 nM; CC50 [7]: 1700 nM; EC50 [8]: 86 nM; t1/2 [9]: 1.15 h; Drug metabolism [10]: Metabolite_Detected; Drug metabolism [11]: Metabolite_Detected; Time [12]: 24 h; survival at 3 mg/kg [13]: 66%; Activity [14]: <80000 mL⁻¹; Drug uptake [15]: Active; Drug uptake [16]: Active; Drug uptake [17]: Active; Drug uptake [18]: Metabolite_Detected; Drug uptake [19]: Not Active; Drug uptake [20]: Active; Activity [21]: Non-Toxic; Activity [22]: Non-Toxic; survival at 10 mg/kg [23]: 100%

**Q.** What does the source list for `N#C[C@@]1(c2ccc3c(N)ncnn23)O[C@H](COP(=O)(O)OP(=O)(O)OP(=O)(O)O)[C@@H](O)[C@H]1O` [RDV-TP]?
**A.** IC50 [24]: 1100 nM; IC50 [25]: 5000 nM; IC50 [26]: > 200000 nM; IC50 [27]: > 200000 nM; IC50 [28]: > 200000 nM; IC50 [29]: > 200000 nM; IC50 [30]: > 200000 nM; Activity [31]: 6%; Activity [32]: 0%; Drug metabolism [33]: Metabolite_Detected; Drug metabolism [34]: Metabolite_Detected; Drug metabolism [35]: Metabolite_Detected; Drug metabolism [36]: Metabolite_Detected
